The subject of data set [1] is Rattus norvegicus. The experiment in a line: Antipyretic activity against brewer's yeast-induced hyperthermia in albino Wistar rat assessed as change in rectal temperature at 100 mg/kg, po after 6 hrs (reference value: 33.44 +/- 0.18 degC). In kind it is functional.
Data set [2] deals with Rattus norvegicus. The experiment in a line: Antipyretic activity against brewer's yeast-induced hyperthermia in albino Wistar rat assessed as change in rectal temperature at 100 mg/kg, po after 5 hrs (reference value: 34.36 +/- 0.14 degC). It is filed as functional.
Data set [3] relates to Rattus norvegicus. The experiment in a line: Acute toxicity in albino Wistar rat assessed as sedation at up to 3 g/kg, po after 24 hrs. In kind it is organism-based. To be noted: in vivo, 3000 mg/kg. The gist of the method:
(§1)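 Albino rats of either sex, groups of six, dosed from 100 up to 3000 mg kg^-1 body weight. Watched continuously for 8 h for signs such as altered motor activity, ataxia, tremors, convulsions, sedation and lacrimation. Killed at 24 h; stomach, intestine and liver inspected under magnifying lenses for ulcer-haemorrhagic spots.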

The subject of data set [4] is Rattus norvegicus. The experiment in a line: Analgesic activity in albino Wistar rat assessed as reaction time required for tail flicking at 25 mg/kg, po after 30 mins by tail-flick method (reference value: 3.97 +/- 0.287 sec). It is filed as functional.
The subject of data set [5] is Rattus norvegicus. Description: Acute toxicity in albino Wistar rat assessed as mortality at up to 3 g/kg, po after 24 hrs. In kind it is organism-based. As to conditions: in vivo, 3000 mg/kg. In a few lines:
as §1

The subject of data set [6] is Rattus norvegicus. The experiment in a line: Acute toxicity in albino Wistar rat assessed as ulceration at up to 3 g/kg, po after 24 hrs. In kind it is organism-based. As to conditions: in vivo, 3000 mg/kg. In a few lines: as §1
The test system of data set [7] is Rattus norvegicus. The experiment in a line: Antipyretic activity against brewer's yeast-induced hyperthermia in albino Wistar rat assessed as change in rectal temperature at 100 mg/kg, po after 3 hrs (reference value: 32.80 +/- 0.09 degC). It is filed as functional.
The test system of data set [8] is Rattus norvegicus. Description: Acute toxicity in albino Wistar rat assessed as convulsion at up to 3 g/kg, po after 24 hrs. It is filed as organism-based. To be noted: in vivo, 3000 mg/kg. The gist of the method: as §1
For data set [9], the system named is Rattus norvegicus. The experiment in a line: Acute toxicity in albino Wistar rat assessed as intestine ulcerhaemorrhagic spots at up to 3 g/kg, po after 24 hrs. It is filed as organism-based. To be noted: in vivo, 3000 mg/kg. The gist of the method: as §1
Data set [10] relates to Rattus norvegicus. The experiment in a line: Analgesic activity in albino Wistar rat assessed as reaction time required for tail flicking at 25 mg/kg, po after 60 mins by tail-flick method (reference value: 4 +/- 0.360 sec). In kind it is functional. Background: Thermal pain tests record how soon the animal reacts.
In data set [11] the test system is Rattus norvegicus. The experiment in a line: Acute toxicity in albino Wistar rat assessed as stomach ulcerhaemorrhagic spots at up to 3 g/kg, po after 24 hrs. In kind it is organism-based. As to conditions: in vivo, 3000 mg/kg. In a few lines:
as §1

Data set [12] relates to Rattus norvegicus. Description: Analgesic activity in albino Wistar rat assessed as reaction time required for tail flicking at 25 mg/kg, po after 90 mins by tail-flick method (reference value: 3.87 +/- 0.355 sec). In kind it is functional.
In data set [13] the test system is Rattus norvegicus. The experiment in a line: Acute toxicity in albino Wistar rat assessed as haemorrhagic spots at up to 3 g/kg, po after 24 hrs. In kind it is organism-based. To be noted: in vivo, 3000 mg/kg. In a few lines: as §1
For data set [14], the system named is Rattus norvegicus. Description: Antipyretic activity against brewer's yeast-induced hyperthermia in albino Wistar rat assessed as change in rectal temperature at 100 mg/kg, po after 1 hr (reference value: 33.78 +/- 0.18 degC). In kind it is functional.
Data set [15] concerns Rattus norvegicus. Description: Acute toxicity in albino Wistar rat assessed as tremors at up to 3 g/kg, po after 24 hrs. It is filed as organism-based. As to conditions: in vivo, 3000 mg/kg. The gist of the method: as §1
The test system of data set [16] is Nucleic Acid. The experiment in a line: Induction of Escherichia coli DNA cleavage at 25 mg after 24 hrs by agarose gel electrophoresis method. In kind it is nucleic-acid assay. The gist of the method:
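E. coli grown in nutrient broth 24 h at 37 °C. Genomic DNA isolated by SDS lysis, phenol (55 °C, 10 min), chloroform:isoamyl alcohol extraction and ethanol precipitation, dissolved in TAE. Compounds at 1 mg/ml in DMF added to DNA, incubated 2 h at 37 °C. Run on agarose gel at 50 V about 30 min, stained with ethidium bromide, bands compared with DNA marker.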

The source made the active and inactive calls. The rule behind the calls is not given here.

Regarding `Nc1nc(-c2ccccc2)cc(-c2ccc(OCc3cc(=O)oc4ccc5ccccc5c34)cc2)n1`, the T in data set [1] stood at 31.88 °C; in data set [2] it was 32.22 °C; in [7], 31.84 °C; in data set [14], 32.8 °C. The Activity entry in data set [3], in [5], in data set [6], in data set [8], in data set [9] and in data set [11] was “Non-toxic” each time. For the same compound, the Activity entry in data set [13] and in [15] was “Non-toxic” each time. Moreover, the figures for the Time in [4], in data set [10] and in data set [12] were 4 s, 7.25 s and 8 s, respectively.
For the compound `O=c1cc(COc2ccc(-c3cc(-c4ccccc4)nc(O)n3)cc2)c2c(ccc3ccccc32)o1`, the T is 32.68 °C in data set [1], 32.82 °C in data set [2], 32.72 °C in data set [7] and 32.22 °C in data set [14]. The result in [16] was Active. The Activity entry in [3], in data set [5], in data set [6], in data set [8], in data set [9] and in data set [11] was “Non-toxic” each time. Moreover, the Activity result in [13] and in data set [15] was “Non-toxic” throughout. Further, the Time is 5 s in data set [4], 8.25 s in data set [10] and 8.87 s in data set [12].
For the compound `Cc1c(N(C)CS(=O)(=O)[O-])c(=O)n(-c2ccccc2)n1C.[Na+]` [DIPYRONE SODIUM], the Time is on record as 5.77 s in [4], 8.76 s in data set [10] and 9.02 s in data set [12].
Consider `Cc1ccc2c(COc3ccc(-c4cc(-c5ccccc5)nc(N)n4)cc3)cc(=O)oc2c1`, for which the T in data set [1] was 32.8 °C; in data set [2], 33.8 °C; in [7], 32.6 °C; in [14] it was 32.74 °C. In data set [16], the outcome was Active. Besides, the Activity entry in data set [3], in data set [5], in data set [6], in data set [8], in data set [9] and in data set [11] was “Non-toxic” throughout. The Activity result in data set [13] and in data set [15] was “Non-toxic” throughout. Also, the values for the Time in [4], in data set [10] and in [12] were 5.1 s, 6.75 s and 7.5 s, respectively.
On to `Nc1nc(-c2ccccc2)cc(-c2ccc(OCc3cc(=O)oc4c3ccc3ccccc34)cc2)n1`, for which the T in [1] is 32.09 °C; in data set [2], 32.51 °C; in [7], 31.4 °C; in [14], 32.68 °C. Moreover, the Activity entry in data set [3], in [5], in data set [6], in data set [8], in data set [9] and in data set [11] was “Non-toxic” throughout. In addition, the Activity entry in data set [13] and in data set [15] was “Non-toxic” each time. For the same compound, the Time amounted to 4.04 s in data set [4], 4.75 s in [10] and 5 s in data set [12].
In the case of `Cc1ccc2oc(=O)cc(COc3ccc(-c4cc(-c5ccccc5)nc(S)n4)cc3)c2c1`, the T is 31.98 °C in data set [1], 32.8 °C in [2], 32.77 °C in data set [7] and 32.55 °C in data set [14]. For the same compound, the Activity result in [3], in data set [5], in [6], in data set [8], in data set [9] and in [11] was “Non-toxic” each time. In addition, the Activity entry in data set [13] and in data set [15] was “Non-toxic” in each case. The Time in data set [4] was 4.5 s; in data set [10], 6.5 s; in [12] it was 7.45 s.
`Cc1ccc2oc(=O)cc(COc3ccc(-c4cc(-c5ccccc5)nc(N)n4)cc3)c2c1`: the T in [1] was 33 °C; in data set [2], 33.3 °C; in data set [7] it was 31.68 °C; in [14], 32.66 °C. The Activity entry in [3], in data set [5], in data set [6], in data set [8], in data set [9] and in [11] was “Non-toxic” throughout. For the same compound, the Activity result in [13] and in data set [15] was “Non-toxic” each time. Moreover, the figures for the Time in data set [4], in [10] and in [12] were 4.75 s, 6.75 s and 7.25 s, respectively.
For the compound `Nc1nc(-c2ccccc2)cc(-c2ccc(OCc3cc(=O)oc4ccc(Cl)cc34)cc2)n1`, the T is 32.54 °C in [1], 32.09 °C in [2], 32.45 °C in data set [7] and 32.74 °C in data set [14]. In addition, the Activity result in data set [3], in [5], in [6], in data set [8], in [9] and in data set [11] was “Non-toxic” each time. The Activity result in [13] and in data set [15] was “Non-toxic” throughout. In addition, the Time in [4] worked out at 5.02 s; in data set [10], 7 s; in data set [12] it was 7.1 s.
Turning to `O=c1cc(COc2ccc(-c3cc(-c4ccccc4)nc(S)n3)cc2)c2cc(Cl)ccc2o1`, the T in data set [1] came to 32.84 °C; in data set [2], 32.84 °C; in data set [7] it was 32.61 °C; in [14] it was 32.5 °C. Moreover, the Activity result in data set [3], in [5], in data set [6], in data set [8], in data set [9] and in data set [11] was “Non-toxic” throughout. Also, the Activity entry in data set [13] and in data set [15] was “Non-toxic” in each case. Besides, the results for the Time in data set [4], in data set [10] and in [12] were 5.1 s, 7.54 s and 8.5 s, respectively.
Consider `O=c1cc(COc2ccc(-c3cc(-c4ccccc4)nc(S)n3)cc2)c2c(ccc3ccccc32)o1`, for which the T in data set [1] amounted to 32.66 °C; in data set [2] it was 33.01 °C; in data set [7], 31.98 °C; in [14], 32.92 °C. In data set [16], the outcome was Active. Further, the Activity entry in [3], in [5], in data set [6], in [8], in data set [9] and in data set [11] was “Non-toxic” in each case. Also, the Activity result in [13] and in data set [15] was “Non-toxic” in each case. Also, the Time in data set [4] came out at 4.25 s; in data set [10], 4.5 s.
